Assay results as given in ChEMBL document CHEMBL5661985, “In silico design of novel probes for the atypical opioid receptor MRGPRX2” (Nat Chem Biol, 2017).
Calls of active or inactive are those of the source. The rule behind the calls is not given here.

How the values were obtained:
[1] = molecular target: T1, Mas-related G-protein coupled receptor member X2 (Homo sapiens, UniProt Q96LB1); experiment: Agonist activity at MRGPRX2 (unknown origin) expressed in HTLA cells assessed as induction of beta-arrestin 2 recruitment incubated for 18 to 24 hrs by PRESTO-Tango assay; assay type: functional, cell-based
T1 sequence (Q96LB1 whole entry): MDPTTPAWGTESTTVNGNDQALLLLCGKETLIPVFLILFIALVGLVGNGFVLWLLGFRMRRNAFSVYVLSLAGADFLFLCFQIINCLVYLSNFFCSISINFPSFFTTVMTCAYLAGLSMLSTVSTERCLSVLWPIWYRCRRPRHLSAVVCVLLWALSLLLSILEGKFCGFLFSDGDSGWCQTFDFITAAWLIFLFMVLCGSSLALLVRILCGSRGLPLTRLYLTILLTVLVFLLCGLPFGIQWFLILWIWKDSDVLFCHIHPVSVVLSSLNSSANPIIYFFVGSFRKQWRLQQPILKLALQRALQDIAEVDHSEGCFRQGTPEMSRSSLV

[2] = molecular target: T2, Mas-related G-protein coupled receptor member X2 (Homo sapiens) (UniProt Q96LB1); experiment: Agonist activity at N-terminal Flag-tagged human MRGPRX2 receptor expressed in tetracycline-induced FLP-IN/T-REX 293 cells assessed as increase in intracellular calcium release < 10 uM by FLIPR assay; assay type: functional, cell-based; conditions: filed as agonist
T2 sequence (whole entry): T1 sequence (Q96LB1 whole entry)
How it was run: (§1)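 FLIPR calcium: FLP-IN/T-REX HEK-293-T stable line with N-terminal FLAG codon-optimized receptor, induced 24 h with 1 μg/mL tetracycline in 1% dialyzed FBS (uninduced cells as control); FLIPR calcium dye plus 2.5 mM probenecid 1 h 37°C; 10 s baseline, then drug in HBSS/20 mM HEPES/probenecid pH 7.4, 16-point curve 10 μM to 0.003 nM; fluorescence 120 s; fold over basal, n=3 triplicate.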

[3] = molecular target: T2, Mas-related G-protein coupled receptor member X2 (Homo sapiens); experiment: Agonist activity at MRGPRX2 (unknown origin) expressed in HTLA cells assessed as induction of beta-arrestin 2 recruitment <10 uM incubated for 18 to 24 hrs by PRESTO-Tango assay; assay type: functional, cell-based; conditions: filed as agonist, time 18-24 hrs
How it was run: (§2)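 β-arrestin2 recruitment by PRESTO-Tango: HTLA cells transiently transfected (calcium phosphate) with codon-optimized MRGPRX2-Tango (WT or point mutant) or MRGPRB2-Tango, plated next day 20,000 cells/well on poly-L-lysine; drug in HBSS/20 mM HEPES/0.3% BSA pH 7.4 for 18–24 h; Bright-Glo luminescence (RLU); curves n=3 in triplicate, mutants n=4 in triplicate.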

[4] = molecular target: T2, Mas-related G-protein coupled receptor member X2 (Homo sapiens); experiment: Agonist activity at MRGPRX2 (unknown origin) expressed in HTLA cells assessed as induction of beta-arrestin 2 recruitment at 10 uM incubated for 18 to 24 hrs by PRESTO-Tango assay; assay type: functional, cell-based; conditions: filed as agonist, time 18-24 hrs; how it was run: as §2
[5] = molecular target: T3, Tyrosine-protein kinase BTK (Homo sapiens, UniProt Q06187); experiment: Inhibition of BTK (unknown origin) by Kinome scan method
[6] = molecular target: T4, Mitogen-activated protein kinase 8 (Homo sapiens, UniProt P45983); experiment: Inhibition of JNK1 (unknown origin) by Kinome scan method
[7] = molecular target: T5, Mitogen-activated protein kinase 10 (Homo sapiens, UniProt P53779); experiment: Inhibition of JNK3 (unknown origin) by Kinome scan method
[8] = molecular target: T3, Tyrosine-protein kinase BTK; experiment: Binding affinity to BTK (unknown origin) assessed dissociation constant by Kinome scan method
[9] = molecular target: T4, Mitogen-activated protein kinase 8; experiment: Binding affinity to JNK1 (unknown origin) assessed dissociation constant by Kinome scan method
[10] = molecular target: T5, Mitogen-activated protein kinase 10; experiment: Binding affinity to JNK3 (unknown origin) assessed dissociation constant by Kinome scan method
[11] = molecular target: T2, Mas-related G-protein coupled receptor member X2 (Homo sapiens); experiment: Agonist activity at MRGPRX2 receptor in human LAD2 cells assessed as increase in intracellular calcium release by FLIPR assay; assay type: functional, cell-based; conditions: filed as agonist
How it was run: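 LAD2 human mast cells seeded 50,000/well in Tyrode's buffer with calcium dye, 1 h before drug; 10 s baseline, drug added, fluorescence followed 120 s; expressed as fold calcium release over baseline; n=3 in triplicate.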

[12] = molecular target: T1, Mas-related G-protein coupled receptor member X2; experiment: Agonist activity at N-terminal Flag-tagged human MRGPRX2 receptor expressed in tetracycline-induced FLP-IN/T-REX 293 cells assessed as increase in intracellular calcium release by FLIPR assay; assay type: functional, cell-based
[13] = molecular target: T2, Mas-related G-protein coupled receptor member X2 (Homo sapiens); experiment: Agonist activity at N-terminal Flag-tagged human MRGPRX2 receptor expressed in tetracycline-induced HEK-T cells assessed as increase in intracellular calcium release by FLIPR assay; assay type: functional, cell-based; conditions: HEK-T cell, filed as agonist; how it was run: as §1
[14] = molecular target: T2, Mas-related G-protein coupled receptor member X2 (Homo sapiens); experiment: Agonist activity at N-terminal Flag-tagged human MRGPRX2 receptor expressed in HEK-T cells assessed as increase in intracellular calcium release by FLIPR assay; assay type: functional, cell-based; conditions: HEK-T cell; how it was run: as §1
Mu-type opioid receptor = Mu-type opioid receptor (Homo sapiens, UniProt P35372); experiment: Displacement of [3H]-DAMGO from MOR (unknown origin)
[15] = molecular target: T6, Kappa-type opioid receptor (Homo sapiens, UniProt P41145); experiment: Displacement of [3H]-Diprenorphine from KOR (unknown origin)
[16] = molecular target: Delta-type opioid receptor (Homo sapiens, UniProt P41143); experiment: Displacement of [3H]-Naltrindole from DOR (unknown origin)
[17] = molecular target: T2, Mas-related G-protein coupled receptor member X2 (Homo sapiens); experiment: Agonist activity at MRGPRX2 receptor in human LAD2 cells assessed as increase in degranulation incubated for 30 mins by beta-hexosaminidase assay; assay type: functional, cell-based; conditions: filed as agonist
How it was run: (§3)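 β-Hexosaminidase release: LAD2 cells in fresh medium 18 h, washed in Tyrode's buffer pH 7.4, 10,000 cells/well; drug (single concentration or 8-point curve) added in triplicate, 30 min 37°C; supernatant and Triton X-100 lysate each reacted with NAG in citrate pH 4.5 for 90 min 37°C, stopped with carbonate pH 10, A405; % release = released/total ×100, minus vehicle.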

[18] = molecular target: T2, Mas-related G-protein coupled receptor member X2 (Homo sapiens); experiment: Agonist activity at MRGPRX2 receptor in human LAD2 cells transfected with MRGPRX2 siRNA assessed as increase in degranulation incubated for 30 mins by beta-hexosaminidase assay; assay type: functional, cell-based
How it was run: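 LAD2 cells (1.2 million/well) transfected with 25 nM MRGPRX2 siRNA pool or non-targeting pool, 72 h; 200,000 cells taken for β-hexosaminidase assay with EC80 concentration of agonist, 30 min 37°C; knockdown checked by qRT-PCR on 1 million cells; fold change % degranulation versus DMSO; two-way ANOVA with Sidak test.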

[19] = molecular target: T2, Mas-related G-protein coupled receptor member X2 (Homo sapiens); experiment: Agonist activity at MRGPRX2 receptor in human LAD2 cells assessed as increase in degranulation at 10 uM incubated for 30 mins by beta-hexosaminidase assay relative to control; assay type: functional, cell-based; conditions: filed as agonist; how it was run: as §3
[20] = molecular target: T2, Mas-related G-protein coupled receptor member X2 (Homo sapiens); experiment: Agonist activity at MRGPRX2 receptor in human LAD2 cells assessed as increase in degranulation at 10 uM incubated for 30 mins in presence of IgE by beta-hexosaminidase assay relative to control; assay type: functional, cell-based; conditions: filed as agonist; how it was run: as §3
[21] = molecular target: T2, Mas-related G-protein coupled receptor member X2 (Homo sapiens); experiment: Agonist activity at MRGPRX2 receptor in human LAD2 cells assessed as increase in degranulation incubated for 30 mins in presence of naloxone by beta-hexosaminidase assay; assay type: functional, cell-based; how it was run: as §3
[22] = molecular target: T6, Kappa-type opioid receptor; experiment: Agonist activity at KOR (unknown origin) by Glo sensor assay; assay type: functional
HTLA [23] = experiment: Agonist activity at MRGPRX2 D184E mutant (unknown origin) expressed in HTLA cells assessed as induction of beta-arrestin 2 recruitment incubated for 18 to 24 hrs by PRESTO-Tango assay; assay type: cell-based; conditions: Homo sapiens, time 18-24 hrs; how it was run: as §2
HTLA [24] = experiment: Agonist activity at MRGPRX2 D184N mutant (unknown origin) expressed in HTLA cells assessed as induction of beta-arrestin 2 recruitment incubated for 18 to 24 hrs by PRESTO-Tango assay; assay type: cell-based; conditions: Homo sapiens, time 18-24 hrs; how it was run: as §2
HTLA [25] = experiment: Agonist activity at MRGPRX2 E164Q mutant (unknown origin) expressed in HTLA cells assessed as induction of beta-arrestin 2 recruitment incubated for 18 to 24 hrs by PRESTO-Tango assay; assay type: cell-based; conditions: Homo sapiens, filed as agonist, time 18-24 hrs; how it was run: as §2
[26] = Cytotoxicity against HTLA cells expressing MRGPRX2 (unknown origin) at 1 uM after 24 hrs; assay type: toxicity, cell-based; conditions: human

T6 sequence (P41145 whole entry): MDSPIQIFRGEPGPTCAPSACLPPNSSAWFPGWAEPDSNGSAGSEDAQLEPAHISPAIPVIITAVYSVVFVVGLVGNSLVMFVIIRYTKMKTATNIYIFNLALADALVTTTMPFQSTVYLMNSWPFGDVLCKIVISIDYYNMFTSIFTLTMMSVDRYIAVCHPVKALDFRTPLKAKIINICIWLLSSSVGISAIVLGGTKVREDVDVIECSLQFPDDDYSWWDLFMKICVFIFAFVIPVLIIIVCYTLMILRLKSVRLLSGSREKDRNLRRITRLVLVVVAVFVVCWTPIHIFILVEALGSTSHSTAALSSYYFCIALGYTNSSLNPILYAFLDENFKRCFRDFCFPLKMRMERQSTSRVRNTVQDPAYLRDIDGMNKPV
Sequence of Mu-type opioid receptor (P35372 whole entry): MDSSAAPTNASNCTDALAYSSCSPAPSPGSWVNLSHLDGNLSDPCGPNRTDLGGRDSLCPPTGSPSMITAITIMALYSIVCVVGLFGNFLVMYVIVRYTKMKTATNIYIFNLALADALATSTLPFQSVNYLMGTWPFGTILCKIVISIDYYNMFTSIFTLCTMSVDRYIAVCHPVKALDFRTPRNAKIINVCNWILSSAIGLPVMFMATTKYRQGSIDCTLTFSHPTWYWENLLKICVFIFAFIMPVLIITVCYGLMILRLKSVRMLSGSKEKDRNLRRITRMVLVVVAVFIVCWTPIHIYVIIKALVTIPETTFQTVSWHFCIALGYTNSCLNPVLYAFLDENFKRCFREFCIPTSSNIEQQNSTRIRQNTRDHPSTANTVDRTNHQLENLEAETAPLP
T5 sequence (P53779 whole entry): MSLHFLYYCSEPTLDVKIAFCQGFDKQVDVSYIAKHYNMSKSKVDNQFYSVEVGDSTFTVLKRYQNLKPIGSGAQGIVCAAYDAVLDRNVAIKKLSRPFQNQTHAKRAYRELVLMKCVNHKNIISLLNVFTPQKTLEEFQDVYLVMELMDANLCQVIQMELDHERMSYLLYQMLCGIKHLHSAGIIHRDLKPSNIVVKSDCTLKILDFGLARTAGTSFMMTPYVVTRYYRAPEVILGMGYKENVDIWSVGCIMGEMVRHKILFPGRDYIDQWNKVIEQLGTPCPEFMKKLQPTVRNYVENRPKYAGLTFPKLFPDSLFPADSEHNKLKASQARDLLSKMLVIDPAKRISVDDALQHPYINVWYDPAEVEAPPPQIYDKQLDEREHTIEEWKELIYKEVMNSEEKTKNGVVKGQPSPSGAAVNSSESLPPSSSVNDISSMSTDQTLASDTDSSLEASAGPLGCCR
T4 sequence (P45983 whole entry): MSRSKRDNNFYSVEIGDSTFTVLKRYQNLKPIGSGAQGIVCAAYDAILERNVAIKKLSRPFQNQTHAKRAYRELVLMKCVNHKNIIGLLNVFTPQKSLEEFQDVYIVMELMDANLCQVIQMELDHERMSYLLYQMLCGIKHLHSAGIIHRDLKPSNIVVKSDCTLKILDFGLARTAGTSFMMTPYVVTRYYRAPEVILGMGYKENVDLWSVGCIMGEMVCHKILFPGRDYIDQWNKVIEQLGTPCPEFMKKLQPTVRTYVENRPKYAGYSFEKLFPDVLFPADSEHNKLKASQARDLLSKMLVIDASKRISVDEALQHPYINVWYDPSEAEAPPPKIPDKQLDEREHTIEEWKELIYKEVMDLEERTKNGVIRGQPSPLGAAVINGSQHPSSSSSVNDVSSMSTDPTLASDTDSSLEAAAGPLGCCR
T3 sequence (Q06187 whole entry): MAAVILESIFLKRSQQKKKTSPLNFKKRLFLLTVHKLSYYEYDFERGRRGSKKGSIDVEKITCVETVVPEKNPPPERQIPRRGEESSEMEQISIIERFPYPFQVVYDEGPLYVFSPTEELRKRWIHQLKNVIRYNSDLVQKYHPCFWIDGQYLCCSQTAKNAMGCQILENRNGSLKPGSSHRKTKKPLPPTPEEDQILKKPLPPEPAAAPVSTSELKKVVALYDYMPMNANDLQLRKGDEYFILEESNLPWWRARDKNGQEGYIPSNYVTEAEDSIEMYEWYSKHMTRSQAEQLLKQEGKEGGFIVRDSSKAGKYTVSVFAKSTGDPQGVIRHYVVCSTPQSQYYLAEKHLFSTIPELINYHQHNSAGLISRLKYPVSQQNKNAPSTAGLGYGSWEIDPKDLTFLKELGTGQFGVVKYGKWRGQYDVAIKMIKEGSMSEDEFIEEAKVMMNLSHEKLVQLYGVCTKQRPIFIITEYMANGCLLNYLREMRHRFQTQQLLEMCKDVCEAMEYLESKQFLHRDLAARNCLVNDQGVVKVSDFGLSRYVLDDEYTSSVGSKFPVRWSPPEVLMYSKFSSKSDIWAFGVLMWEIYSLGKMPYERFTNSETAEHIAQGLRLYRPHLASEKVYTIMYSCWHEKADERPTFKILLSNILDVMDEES
Sequence of Delta-type opioid receptor (P41143 whole entry): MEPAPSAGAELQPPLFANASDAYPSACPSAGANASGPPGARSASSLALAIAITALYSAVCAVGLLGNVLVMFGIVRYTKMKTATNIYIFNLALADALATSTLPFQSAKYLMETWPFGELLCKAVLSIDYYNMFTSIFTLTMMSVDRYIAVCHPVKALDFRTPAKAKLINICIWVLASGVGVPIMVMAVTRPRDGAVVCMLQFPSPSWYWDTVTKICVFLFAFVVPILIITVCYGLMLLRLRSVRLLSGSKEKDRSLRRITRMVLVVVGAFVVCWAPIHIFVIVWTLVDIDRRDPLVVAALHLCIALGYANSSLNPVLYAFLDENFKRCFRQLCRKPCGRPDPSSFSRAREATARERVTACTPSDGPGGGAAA

Structure (SMILES): Cc1cc2nc(-c3ccccc3)cc(N3CCC(N(C)C)C3)n2n1 (stereo not given)
- EC50 ([1]; read-out: EC50): 3 µM
- Activity [2]: Active
- Activity [3]: Active
- Activity [4]: Active
- IC50 [5]: 20 µM
- IC50 [6]: 20 µM
- IC50 [7]: 20 µM
- Kd [8]: 27 µM
- Kd [9]: 19 µM
- Kd [10]: > 30 µM
- Activity [11]: Active

Structure (SMILES): CN1CCC2(c3cccc(O)c3)Cc3nc4ccccc4cc3CC2C1 (racemic)
- EC50 ([12]; read-out: EC50): 0.74 µM
- EC50 ([12]; read-out: pEC50 (converted)): 0.646 µM
- EC50 ([1]; read-out: pEC50 (converted)): 1.82 µM
- Activity [13]: Active
- Activity [14]: inactive
- EC50 (Mu-type opioid receptor): 0.324 µM
- Ki (Mu-type opioid receptor): 0.239 µM
- EC50 [15]: 88.7 µM
- Ki [15]: 22 µM
- EC50 [16]: 0.0131 µM
- Ki [16]: 0.00294 µM
- Activity [11]: Active
- Activity [17]: Active
- Activity [18]: inactive
- Activity [19]: 70%
- Activity [20]: 70%
- Activity [21]: inactive

Structure (SMILES): CC[C@H](C)[C@H](NC(=O)[C@H](CCCNC(=N)N)NC(=O)[C@H](CCCNC(=N)N)NC(=O)[C@H](CC(C)C)NC(=O)[C@H](Cc1ccccc1)NC(=O)CNC(=O)CNC(=O)[C@@H](N)Cc1ccc(O)cc1)C(=O)N[C@@H](CCCNC(=N)N)C(=O)N1CCC[C@H]1C(=O)N[C@@H](CCCCN)C(=O)N[C@@H](CC(C)C)C(=O)N[C@@H](CCCCN)C(=O)O [ANALOG OF DYNORPHIN A]
- EC50 ([12]; read-out: EC50): 1.1 µM
- EC50 ([1]; read-out: pEC50 (converted)): 30.2 µM
- EC50 [22]: 6 pM
- Activity (HTLA [23]): inactive
- Activity (HTLA [24]): inactive
- Activity (HTLA [25]): Active
- Activity [17]: Active
- Activity [18]: inactive
- Activity [21]: inactive

Structure (SMILES): C[C@@H]1C[C@H]2Cc3ncc(-c4ccc5c(n4)C[C@@H]4C[C@@H](C)C[C@]56NCCC[C@H]46)cc3[C@]3(C1)NCCC[C@H]23 [COMPLANADINE A]
- EC50 ([12]; read-out: EC50): 18 µM
- EC50 ([1]; read-out: pEC50 (converted)): 0.692 µM
- Activity [26]: Toxic
